Source: ChEMBL document CHEMBL1143677, “Discovery of 4-aryl-4H-chromenes as a new series of apoptosis inducers using a cell- and caspase-based high-throughput screening assay. 3. Structure-activity relationships of fused rings at the 7,8-positions” (J Med Chem, 2007)

Assays:
[1] = test system: T47D; experiment: Apoptosis inducing activity in human T47D cells by caspase activation assay; assay type: functional, cell-based
Method in brief: (§1)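 Cell-based caspase activation (apoptosis induction) HTS assay run in T47D breast and H1299 non-small-cell lung cancer cells; EC50 reported as mean ± SEM of three or more experiments.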

[2] = test system: NCI-H1299; experiment: Apoptosis inducing activity in human H1299 cells by caspase activation assay; assay type: functional, cell-based; method in brief: as §1
[3] = test system: T47D; experiment: Growth inhibition of human T47D cells after 48 hrs; assay type: functional
Method in brief: (§2)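 Cells were exposed continuously to compound for 48 h at 37 °C in 96-well format. CellTiter-Glo reagent was added with agitation, then 10-15 min at room temperature before luminescence read-out.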

[4] = Growth inhibition of human H1299 cells after 48 hrs; assay type: functional; conditions: NCI-H1299, 48 h; method in brief: as §2
[5] = molecular target: Tubulin; experiment: Inhibition of tubulin polymerization; assay type: protein-complex assay, Homo sapiens

Row | SMILES | EC50 [1] [µM] | EC50 [2] [µM] | GI50 [3] [µM] | GI50 [4] [µM] | IC50 [5] [µM]
1 | N#CC1=C(N)Oc2c(ccc3cnccc23)C1c1cncc(Br)c1 (stereo not given) | 0.12 | 0.15 | – | – | –
2 | COc1cc(C2C(C#N)=C(N)Oc3c2ccc2[nH]ccc32)cc(Br)c1O (stereo not given) | 0.013 | 0.025 | 0.057 | 0.071 | –
3 | COc1cc(C2C(C#N)=C(N)Oc3c2ccc2ccccc32)cc(I)c1OC (stereo not given) | 0.064 | 0.128 | – | – | –
4 | COc1cc(C2C(C#N)=C(N)Oc3c2ccc2cc[nH]c32)cc(OC)c1OC (stereo not given) | 0.072 | 0.18 | – | – | –
5 | COc1cc(OC)cc(C2C(C#N)=C(N)Oc3c2ccc2[nH]ccc32)c1 (stereo not given) | 0.03 | 0.12 | – | – | –
6 | COc1cncc(C2C(C#N)=C(N)Oc3c2ccc2[nH]ccc32)c1 (stereo not given) | 0.016 | 0.03 | – | – | –
7 | COc1cc(C2C(C#N)=C(N)Oc3c2ccc(N)c3N)cc(Br)c1OC (stereo not given) | – | – | 0.15 | 0.031 | –
8 | COc1cccc(C2C(C#N)=C(N)Oc3c2ccc2[nH]ccc32)c1 (stereo not given) | 0.052 | 0.066 | – | – | –
9 | COc1cc(C2C(C#N)=C(N)Oc3c2ccc2ccccc32)cc(Br)c1OC (stereo not given) | 0.073 | 0.093 | – | – | –
10 | COc1cc(C2C(C#N)=C(N)Oc3c2ccc2cnccc32)cc(OC)c1OC (stereo not given) | 0.12 | 0.44 | – | – | –
11 | COc1cc(C2C(C#N)=C(N)Oc3c2ccc2[nH]c(C)cc32)cc(Br)c1OC (stereo not given) | – | 0.057 | 0.089 | 0.14 | –
12 | COc1cc(C2C(C#N)=C(N)Oc3c2ccc2cnccc32)cc(Br)c1OC (stereo not given) | 0.061 | 0.15 | 0.057 | 0.071 | –
13 | N#CC1=C(N)Oc2c(ccc3[nH]ccc23)C1c1ccccc1 (stereo not given) | – | 0.43 | – | – | –
14 | COc1cc(C2C(C#N)=C(N)Oc3c2ccc2cc[nH]c32)cc(Br)c1OC (stereo not given) | – | 0.053 | 0.009 | 0.006 | 0.9
15 | N#CC1=C(N)Oc2c(ccc3[nH]ccc23)C1c1cccc([N+](=O)[O-])c1 (stereo not given) | 0.068 | 0.096 | – | – | –
16 | COc1cc(C2C(C#N)=C(N)Oc3c2ccc2c3CCCC2)cc(Br)c1OC (stereo not given) | 0.19 | 0.52 | – | – | –
17 | COc1cc(C2C(C#N)=C(N)Oc3c2ccc2[nH]ccc32)cc(Br)c1OC (stereo not given) | – | 0.013 | 0.008 | 0.019 | 0.4

Row | SMILES | EC50 [1] [µM] | EC50 [2] [µM] | GI50 [3] [µM] | GI50 [4] [µM] | IC50 [5] [µM]
18 | COc1cc(C2C(C#N)=C(N)Oc3c2ccc2ncccc32)cc(Br)c1OC (stereo not given) | 0.065 | 0.14 | – | – | –
19 | N#CC1=C(N)Oc2c(ccc3[nH]ccc23)C1c1cccc(C#N)c1 (stereo not given) | 0.043 | 0.043 | – | – | –
20 | COc1cc(C2C(C#N)=C(N)Oc3c2ccc2ncccc32)cc(OC)c1OC (stereo not given) | 0.16 | 0.022 | – | – | –
21 | COc1cc(C2C(C#N)=C(N)Oc3c2ccc2nccnc32)cc(Br)c1OC (stereo not given) | 0.46 | 0.86 | 0.45 | 0.55 | –
22 | COc1cc(OC)cc(C2C(C#N)=C(N)Oc3c2ccc2cc[nH]c32)c1 (stereo not given) | 0.031 | 0.059 | – | – | –
23 | COc1cccc(C2C(C#N)=C(N)Oc3c2ccc2cc[nH]c32)c1 (stereo not given) | 0.088 | 0.14 | – | – | –
24 | COc1cc(C2C(C#N)=C(N)Oc3c2ccc2cccnc32)cc(Br)c1OC (stereo not given) | 0.029 | 0.094 | – | – | –
25 | COc1cc(C2C(C#N)=C(N)Oc3c2ccc2cnccc32)cc(I)c1OC (stereo not given) | 0.064 | 0.13 | – | – | –
26 | COc1cc(C2C(C#N)=C(N)Oc3c2ccc2ccccc32)cc(OC)c1OC (stereo not given) | 0.027 | 0.067 | – | – | –
27 | COc1cc(C2C(C#N)=C(N)Oc3c2ccc2[nH]ccc32)cc(OC)c1OC (stereo not given) | 0.03 | 0.077 | – | – | –
28 | Cc1cncc(C2C(C#N)=C(N)Oc3c2ccc2[nH]ccc32)c1 (stereo not given) | 0.013 | 0.065 | 0.073 | 0.1 | –
29 | COc1cc(C2C(C#N)=C(N)Oc3c2ccc2nc(C)c(C)nc32)cc(Br)c1OC (stereo not given) | 2.12 | 2.72 | – | – | –
30 | N#CC1=C(N)Oc2c(ccc3cc[nH]c23)C1c1cccc(C#N)c1 (stereo not given) | 0.12 | 0.13 | – | – | –
31 | N#CC1=C(N)Oc2c(ccc3[nH]ccc23)C1c1cccnc1 (stereo not given) | 0.11 | 0.19 | – | – | –
32 | COc1cc(C2C(C#N)=C(N)Oc3c2ccc2cc[nH]c32)cc(Br)c1O (stereo not given) | 0.035 | 0.08 | 0.07 | 0.07 | –
33 | Cc1cncc(C2C(C#N)=C(N)Oc3c2ccc2cnccc32)c1 (stereo not given) | 0.23 | 0.29 | – | – | –
